Bioassay records deposited in PubChem by several laboratories.
Arrestin-AP2 inh – inhibitors of beta-arrestin/AP2 binding, primary screen, biochemical, GPCR trafficking, flow cytometry | beta-arrestin 1 C-terminal peptide binding to AP2 beta2-adaptin appendage (human) | FITC-arrestin peptide / GST-AP2 beads; AP2 beta2 appendage carries R879A mutation | inhibition, % at 10 µM | 340,000 compounds, 0.31% hits;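 active means inhibition above a set limit, near 3 SD of compounds lacking own fluorescence, cut at about 54% in these data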;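 further: plate controls were DMSO wells for no effect and 5 µM unlabelled arrestin peptide for full effect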
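test system = AP2 appendage R879A on GSH beads | buffer or medium = PBS plus Tween 20 (0.05%) and BSA (0.1%) | incubation = 12 min plus 1 h, RT | detection = bead flow cytometry, FITC channel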
Lipid droplet – inhibitors of hepatocyte lipid droplet formation, primary screen, imaging, high-throughput imaging, BODIPY stain; AID 1656, 2009; inhibition, % at 6.5 µM; AML12 mouse hepatocytes, oleate lipid droplets; 240,000 compounds, 0.4% hits;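 active means lipid droplet intensity inhibited by at least 50%, with more than 500 cells counted; inconclusive means wells with under 300 cells, treated as cytotoxic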
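Assay system: AML12 hepatocytes (mouse); Probe or stimulus: oleic acid at 100 µM to induce lipid droplet formation; Dosing: compound at 6.5 µM only; Schedule: compound with oleate, overnight; Detection: fluorescence imaging, 20x objective, two fields per well; Measure: % inhibition of lipid droplet signal.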
NTR1 agonist – agonists of human NTR1, primary screen, imaging, U2OS cells, beta-arrestin-GFP, high content | Neurotensin receptor type 1 (Homo sapiens), P30989 | NTR1-U2OS beta-arrestin-GFP spot imaging, agonist mode | activation, % at 20 µM | 330,000 compounds, 0.17% hits;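 active means activation at or above 40% of the spot to cytoplasm intensity ratio, with at least 20 cells analyzed; inconclusive means wells under 20 cells, flagged as cytotoxic or low count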;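 further: 0% = DMSO without peptide and 100% = 100 nM NTR1 peptide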
H9c2 TAG inh – inhibitors of triacylglycerol accumulation, primary screen, cell-based, uHTS, fluorescence, H9c2; 230,000 compounds, 0.66% hits; inhibition, % at 12.5 µM; H9c2 cells, Nile Red lipid (TAG) fluorescence; cells loaded with 200 µM oleic acid;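 active means pattern-corrected inhibition of lipid staining of at least 50% with the nuclear-stain viability signal not falling by more than 50%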;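 further: 0% = DMSO wells and 100% = triacsin C control wells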
Beta2AR agonist – beta2AR agonists driving receptor internalization, primary screen, cell-based, FAP fluorogen, flow cytometry; response, % (test concentration not listed); Beta-2 adrenergic receptor (Homo sapiens), P07550; AID 504454, 2011; 340,000 compounds, 0.43% hits; Am2.2-beta2AR cells;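 active means response above a set limit, near 3 SD of response in nonfluorescent compounds, cut at about 42% in these data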
GRK2 inh – compounds blocking aptamer binding on GRK2 – biochemical, human GRK2, bead flow cytometry, HTS, primary screen; FAM-aptamer displacement from GRK2; inhibition of aptamer binding, % at 10 µM; Beta-adrenergic receptor kinase 1 (Homo sapiens), P25098; 330,000 compounds, 0.59% hits;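 active means inhibition of aptamer binding above 40%, roughly 3 SD of noise, on plates passing a quality check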;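 further: median bead fluorescence of bound FAM aptamer so fluorescent compounds give negative values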
GRK2 CP1 – GRK2 aptamer-displacing inhibitors, retest, confirmation, biochemical, cherry pick 1, bead flow cytometry; aptamer displacement, % at 10 µM; shares compounds with GRK2 inh; bead-bound GRK2, FAM-aptamer displacement; 2,000 compounds, 4% hits;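 active means aptamer displacement above 40%, near three times the noise of non-fluorescent compounds, on plates passing quality checks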;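 further: negative values mostly reflect intrinsic compound fluorescence rather than true enhancement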
FAM quench CP1 – quenches fluorescent RNA aptamer, GRK2 hit artifact; shares compounds with GRK2 inh; Carboxyfluorescein RNA aptamer on beads, flow cytometry quenching; hits give low values; fluorescence response (% of DMSO), % at 10 µM; 2,000 tested, under 10 active;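 active means compounds that quench the bead-bound fluorescent RNA probe, cutting fluorescence to under half of the solvent control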;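 further: counterscreen run without GRK2 so only probe quenching by compound is measured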
GRK2 confirm 2 – GRK2 aptamer-displacing inhibitors, hit retest, confirmation, biochemical, cherry pick 2, bead flow cytometry; inhibition of aptamer binding, % at 10 µM; bead-bound GRK2, FAM-aptamer displacement; shares compounds with GRK2 inh; 360 tested, under 10 active; AID 504782, 2011;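 active means inhibition of aptamer binding above 40%, about triple the noise seen with nonglowing compounds, on plates passing quality control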;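 further: negative values mostly come from compounds that fluoresce themselves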
FAM quench SP – counter-screen for GRK2 binding hits: quenchers of fluorescent RNA aptamer; shares compounds with GRK2 inh; carboxyfluorescein RNA aptamer beads, flow cytometry quenching; hits give low values; fluorescence response vs DMSO, % at 10 µM; 360 tested, under 10 active;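 active means response vs DMSO under 50%, meaning signal dropped by over half, treated as fluorescence quencher; inconclusive means no clear call, values can overlap the other calls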;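 further: labelled aptamer on streptavidin beads without GRK2 as a quench counter-screen; 100% = bead fluorescence of DMSO wells and lower means quenching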
NTR1 ag conf – NTR1 agonists, single-dose retest, confirmation, imaging, U2OS cells, beta-arrestin-GFP, single concentration; activation, % at 20 µM; shares compounds with NTR1 agonist; NTR1-U2OS beta-arrestin-GFP translocation imaging; 480 compounds, 38% hits;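 active means mean activation at 20 µM of at least 40%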;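 further: 0% = DMSO without peptide and 100% = 100 nM NTR1 peptide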
Arr AP2 CP1 – inhibitors of arrestin peptide binding to AP2, confirmation, biochemical, cherry pick 1, flow cytometry beads. shares compounds with Arrestin-AP2 inh. GST-AP2 beads, FITC arrestin peptide binding; GST-fused beta2-adaptin appendage, R879A mutant. inhibition, % at 10 µM. 1,300 compounds, 2% hits;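 active means inhibition above a set limit, roughly 3 SD of non-fluorescent compound noise, cut at about 38% in these data; inactive means inhibition at or below that limit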;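 further: loss of bead fluorescence from 50 nM FITC arrestin peptide bound to appendage; 0% = negative control wells and 100% = excess unlabelled arrestin peptide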
Target sequence (P63010 whole entry, looked up, the tested form may be a part, one chain of several): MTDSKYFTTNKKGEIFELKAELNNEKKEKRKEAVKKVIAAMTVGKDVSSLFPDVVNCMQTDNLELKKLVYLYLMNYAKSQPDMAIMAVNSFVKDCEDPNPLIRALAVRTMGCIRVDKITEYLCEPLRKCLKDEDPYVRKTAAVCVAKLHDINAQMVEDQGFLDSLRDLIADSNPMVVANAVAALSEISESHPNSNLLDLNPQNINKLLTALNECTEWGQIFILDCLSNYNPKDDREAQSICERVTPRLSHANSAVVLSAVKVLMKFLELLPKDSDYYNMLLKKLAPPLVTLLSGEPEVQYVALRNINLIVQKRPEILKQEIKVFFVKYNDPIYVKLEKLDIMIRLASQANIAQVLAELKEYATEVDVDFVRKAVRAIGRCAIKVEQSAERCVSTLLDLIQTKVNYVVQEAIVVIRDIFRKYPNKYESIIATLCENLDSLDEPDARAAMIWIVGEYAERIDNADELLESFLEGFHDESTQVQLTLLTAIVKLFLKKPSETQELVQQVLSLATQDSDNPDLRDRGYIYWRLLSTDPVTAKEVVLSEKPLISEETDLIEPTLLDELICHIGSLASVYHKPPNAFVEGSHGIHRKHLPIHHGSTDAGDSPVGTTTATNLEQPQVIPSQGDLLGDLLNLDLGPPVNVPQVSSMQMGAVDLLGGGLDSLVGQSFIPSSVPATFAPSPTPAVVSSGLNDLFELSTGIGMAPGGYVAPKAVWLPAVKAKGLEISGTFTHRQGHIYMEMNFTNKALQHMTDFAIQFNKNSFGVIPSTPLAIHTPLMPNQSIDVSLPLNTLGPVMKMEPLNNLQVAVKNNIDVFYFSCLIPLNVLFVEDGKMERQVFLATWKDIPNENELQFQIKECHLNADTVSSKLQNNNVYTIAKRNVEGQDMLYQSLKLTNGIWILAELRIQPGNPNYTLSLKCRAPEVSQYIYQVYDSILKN
GST GSH counter – GST-fluorescein capture on glutathione beads, confirmation, artefact control for arrestin-AP2 inhibitor project, biochemical, cherry pick 1, flow cytometry; shares compounds with Arrestin-AP2 inh; GST-fluorescein binding to GSH beads, fluorescence, counter-screen; inhibition, % at 10 µM; 1,300 compounds, 2% hits; AID 588338, 2011;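 active means inhibition above 50%, about 3 SD of the inhibition seen with non-fluorescent compounds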;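 further: fluorescein maleimide labelled GST captured on 4 micron glutathione beads; higher means more loss of bead fluorescence from quenching or blocked binding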
H9c2 TAG conf – triacylglycerol accumulation inhibitors, retest, confirmation, cell-based, single concentration, Nile Red fluorescence, H9c2 | shares compounds with H9c2 TAG inh | H9c2 lipid accumulation; cells loaded with 200 µM oleic acid | inhibition, % at 12.5 µM | 990 compounds, 71% hits;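 active means mean inhibition across replicates of 40% or more; inactive means mean inhibition below 40%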;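 further: plate controls were DMSO only wells for no effect and Triacsin C treated wells for full effect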
The depositor's hits bear a star; ? = inconclusive; . = not tested or not shown. Sampled rows, rich in hits. Any-hit rate of the full collection: about 2%.

SMILES	Arrestin-AP2 inh	Lipid droplet	NTR1 agonist	H9c2 TAG inh	Beta2AR agonist	GRK2 inh	GRK2 CP1	FAM quench CP1	others
COc1ccc(S(=O)(=O)Nc2ccccc2C(=O)Nc2nc(-c3ccc(F)cc3)cs2)cc1OC	5	-47	45*	.	29	0	.	.	NTR1 ag conf=7
O=C(NC1CCCCC1)N1CCN(CCc2ccccc2)CC1	54*	-18	0	.	11	70*	-2	101	Arr AP2 CP1=-2;GST GSH counter=-2
CCn1c(=O)c(C(=O)Nc2ccccc2)c(O)c2ccccc21	5	-6	2	.	10	0	.	.
COc1ccc(CCNCc2ccc(OCc3ccccc3)cc2)cc1	5	-1	-1	.	17	58*	-8	98
COc1ccc(C)cc1S(=O)(=O)N(CC(=O)Nc1cccc([N+](=O)[O-])c1)c1cc(C)cc(C)c1	-44	-26	3	.	-3	5	.	.
O=C(O)C1Nc2c(Cl)cc(Cl)c(Cl)c2C2C=CCC12 (configuration not stated)	10	.	.	-7	19	59*	6	136
COc1ccccc1NC(=O)N1CCC(c2nc3cc(C)c(C)cc3[nH]2)CC1	-10	?	1	51*	11	25	0	97	H9c2 TAG conf=45*
CCCc1cc(=O)[nH]c(SCC(=O)c2c[nH]c3ccccc23)n1	54*	0	0	13	2	59*	-2	116	Arr AP2 CP1=4;GST GSH counter=4
Cc1ccc(S(=O)(=O)N2CCOCC2)cc1NC(=O)COC(=O)c1ccco1	.	.	.	-2	.	.	.	.
Cc1cccc(C)c1NC(=O)CSc1nnc(C)n1CC1CCCO1 (configuration not stated)	4	2	-1	1	5	1	.	.
O=C(O)c1cccc2cc(-c3ccccc3)oc(=O)c12	-7	7	-1	.	12	0	-3	94
CN(C(=O)COc1ccccc1C(=O)NCCOc1ccccc1)c1ccccc1	12	-9	107*	.	32	0	.	.	NTR1 ag conf=63*
COC(=O)c1ccc2c(c1)C(C)(C)C(/C=C/c1ccc(O)cc1)=[N+]2C	1	119*	46*	.	49*	3	.	.	NTR1 ag conf=51*
Cc1cc(C)cc(NC(=O)CSc2nc3nc(C)cc(C)n3n2)c1	68*	.	-2	2	-7	41*	-2	106	Arr AP2 CP1=-7;GST GSH counter=5
CCN(CC(=O)Nc1c(F)cccc1F)C(=O)/C=C/c1ccc2ccccc2n1	60*	.	0	5	1	94*	31	92	Arr AP2 CP1=22;GST GSH counter=5
O=C(CCCCn1c(=O)[nH]c2ccccc2c1=O)N1CCN(c2cccc(C(F)(F)F)c2)CC1	-10	.	8	4	-1	3	.	.
CN(Cc1ccc(Cl)cc1)C(=O)c1cc(S(=O)(=O)N2CCOCC2)ccc1N1CCCC1	-9	.	1	4	3	0	.	.	Arr AP2 CP1=-2;GST GSH counter=-13
N#Cc1c(-c2ccccc2)cc(-c2ccccc2)[nH]c1=O	-7	.	0	.	2	60*	.	.	GRK2 confirm 2=4;FAM quench SP=100
O=C(COc1ccccc1[N+](=O)[O-])NCCCN1CCCC1=O	28	.	0	-13	-11	0	.	.
CCCNC(=O)CS(=O)(=O)Cc1nc(-c2cccc(OC)c2)oc1C	4	11	5	7	5	0	.	.
COc1ccc(C(=O)/C=C2/Sc3cc4c(cc3N2C)OCO4)cc1	36	-6	3	0	30	0	.	.
O=C(Cn1c(C(F)(F)F)nc2ccccc21)OCC(=O)c1c[nH]c2ccccc12	39	-14	2	-5	0	80*	.	.	GRK2 confirm 2=-43;FAM quench SP=102
CCCCOC(=O)c1ccc(NC(=O)COC(=O)C2CSC3(C)CCC(=O)N23)cc1 (configuration not stated)	2	.	2	-2	1	0	.	.	Arr AP2 CP1=-11;GST GSH counter=-6
CCCCCC(=O)Nc1cccc(C2=NOC3(C2)C[C@H](C(N)=O)N(C(=O)COc2ccc(Cl)cc2)C3)c1 (some centres not stated)	28	.	42*	6	-5	1	.	.	GRK2 confirm 2=11;FAM quench SP=98;NTR1 ag conf=5
Cc1[nH]c2ccccc2c1C(=O)CN1CC(C)OC(C)C1 (configuration not stated)	.	5	0	.	.	0	.	.
